# Screens as filed in PubChem.
# In the library only some 2.2% were active in any assay of this set; here they are far more common.
# APP 5UTR inh – APP translation inhibition; SH-SY5Y APP 5'UTR-luciferase reporter, luminescence; inhibition, % at 2 µM; hit rate 0.82% among 190,000; AID 1285;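 active = inhibition above a set limit, derived from the sample mean plus 3 SD, cut at about 45% in these data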
# MT stabilize HCS – microtubule stabilizers in HeLa cells; % tubulin-high responders, % at 10 µM; HeLa tubulin immunostaining HCS, 24 h; share of cells brighter than vehicle mean+2SD; hit rate 0.83% among 200,000; AID 2205;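 active = plate Z-score above 3 for both tubulin-high and condensed-nucleus cell shares, with cell loss under 80%, at 10 µM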;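 note: anti alpha tubulin signal scored within the nucleus-defined area of each cell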
# bCat nuc transl – modulators of beta-catenin nuclear translocation; AID 1665; HeLa beta-catenin nuclear translocation, immunofluorescence imaging; nuclear translocation activity, % at 5 µM; hit rate 0.3% among 190,000;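 active = nuclear translocation activity above 50% at 5 µM, with a well cell count of 50 or more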;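 note: per-cell ratio of nuclear to cytoplasmic median beta-catenin stain intensity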
#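 System: Human HeLa cells, endogenous beta-catenin | Compound dosing: 5 µM primary, 0.02–20 µM confirmation | Timing: 24 h compound exposure at 37°C, 5% CO2 | Measured by: Fluorescence imaging of beta-catenin antibody stain plus DAPI | Read-out basis: % activation of per-cell nuclear versus cytoplasmic median beta-catenin signal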
# IEC-6 cytotox – counter-screen for KLF5 inhibitors: cytotoxicity in IEC-6 cells. IEC-6 cytotoxicity, luminescence viability. inhibition, % at 5 µM. hit rate 0.78% among 290,000; in the data active = inhibition above about 22%
# Ba/F3 V617F tox – lowers viability of Ba/F3 cells expressing EpoR and JAK2V617F | AID 1446 | ATP luminescence | hit rate 1.1% among 220,000 | inhibition, % at 5.6 µM;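 active = inhibition above the campaign mean plus 3 SD over all tested compounds, cut at about 24% in these data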;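 note: cytokine-independent growth of Ba/F3 cells driven by EpoR plus mutant JAK2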
# BaF3 parental – counter-screen for JAK2V617F inhibitors: parental Ba/F3 viability inhibitors | inhibition, % at 5.6 µM | hit rate 1.1% among 220,000 | CellTiter-Glo ATP luminescence | AID 1486;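 active = inhibition above a per-campaign cutoff, the mean inhibition of all tested compounds plus 3 SD, cut at about 27% in these data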
# A number is an active result; - = inactive; . = not tested or not shown.
SMILES,APP 5UTR inh,MT stabilize HCS,bCat nuc transl,IEC-6 cytotox,Ba/F3 V617F tox,BaF3 parental
O=C(/C=C/c1ccccc1)Nc1nc(-c2ccncc2)cs1,-,-,-,-,39.2,42.8
COc1cccc(CC2(CO)CCN(Cc3cnc(N4CCOCC4)s3)CC2)c1,-,.,-,-,-,-
COc1ccc(-c2nc(CS(=O)CC(=O)NCCCN3CCCC(C)C3)c(C)o2)cc1OC (centres undefined),.,.,.,-,.,.
COc1ccc(C(=O)Nc2nnc(Cc3cccs3)s2)cc1OC,-,-,-,-,39,41
CC(C)CCNC(=O)c1ccc(OC2CCN(S(=O)(=O)N(C)C)CC2)cc1,-,-,-,-,-,27
C/C=C/C(=O)N1c2ccc(C)cc2C(C)=CC1(C)C,.,.,-,-,-,-
Cc1c(C)c2ccc(OCC(=O)Nc3ccccn3)c(C)c2oc1=O,.,.,.,-,.,.
Cc1ccc(CNCC(O)(c2ccccc2)c2ccccc2)cc1,.,.,.,-,.,.
Cc1onc(-c2c(F)cccc2Cl)c1C(=O)Nc1sc2c(c1C(N)=O)CCC2,-,31.5,.,-,-,-
CCOc1ccc(Cl)cc1S(=O)(=O)n1cnc2ccccc21,-,24,.,-,-,-
Oc1cccc(C2c3[nH]c4ccccc4c3CCN2Cc2ccc3c(c2)CCO3)c1 (centres undefined),-,8.2,-,-,-,-
COc1ccc(/C=C/C(=O)c2cc(F)ccc2OC(=O)c2ccc(OC)c(OC)c2)cc1OC,-,-,-,-,-,-
O=C(Nc1ccccc1)Nc1cccc(Cl)c1Cl,-,-,-,-,-,-
COc1ccc(C2CC(C)(c3ccc(OC)cc3OC)Nc3ccccc3N2)c(OC)c1 (centres undefined),-,-,-,-,62,72
CCN(C1CCCCC1)S(=O)(=O)c1ccc(S(=O)(=O)NCc2ccncc2)cc1,-,-,.,-,45,55
C/C(=N\NC(=O)CC1N=C(Cc2ccccc2)NNC1=O)c1ccc(Cl)cc1Cl (centres undefined),-,22,-,-,-,-
COc1ccc(OC)c(NC(=O)Nc2nnc(N3CCC(C)CC3)s2)c1,47.7,-,-,-,-,-
COc1ccc(CNc2ncnc3c2[nH]c2cc(OC)c(OC)cc23)cc1,.,.,-,-,-,-
O=c1[nH]c2ccccc2n1C1CCCCC1,64.1,-,-,-,-,-
CC(=O)c1cccc(NC(=O)CCC(=O)Oc2ccc(C)cc2)c1,.,.,.,-,.,.
CCOC(=O)C1=C(N)n2c(s/c(=C/c3ccco3)c2=O)=C(C(=O)OC)C1c1ccco1 (centres undefined),-,45.8,-,-,-,-
Oc1ccc(Nc2nc3ccccc3nc2Nc2ccc(O)cc2)cc1,87,-,.,-,93,100
COc1ccc(C(=O)C(CN2CCCC2)c2ccccc2)cc1 (centres undefined),86,-,-,-,80,29
Cc1cccc(CS(=O)(=O)c2ncc(CO)n2C)c1,.,.,.,-,.,.
CC(C)(C)OC(=O)N[C@@H](Cc1ccccc1)c1nnc(S(=O)(=O)Cc2ccccc2)o1,64.0,-,-,-,58.0,-
SMILES,APP 5UTR inh,MT stabilize HCS,bCat nuc transl,IEC-6 cytotox,Ba/F3 V617F tox,BaF3 parental
NC(=O)c1ccc(N2CCN(S(=O)(=O)c3ccccc3)CC2)c([N+](=O)[O-])c1,-,-,-,-,36,38
CCOC(=O)CSc1nc(-c2cccs2)nc2c1c(=O)n(C)c(=O)n2C,.,.,.,-,.,.
O=C(c1cc(-c2cccs2)nc2ccccc12)N1CCN(S(=O)(=O)c2ccccc2)CC1,-,-,-,-,-,-
N=C(N)c1ccc(OCCCCCOc2ccc(C(=N)N)cc2)cc1,-,-,-,-,63,53
O=C(COc1ccc(Br)cc1)NCCCNC(=O)c1cccnc1,.,.,.,-,.,.
CC(C)(C)Nc1nc2nonc2nc1NC(C)(C)C,.,-,-,-,35,33
O=C(CCl)N(CCc1ccccc1)CCc1ccccc1,.,.,.,-,.,.
O=C(COC(=O)c1ccc(NS(=O)(=O)c2cccs2)cc1O)NCc1ccccc1,-,23.5,76.3,-,-,-
Cc1cc(Br)cc(/C=N/NC(=O)c2ccc3c(c2)OCO3)c1O,.,.,.,-,.,.
CC1CCc2sc(C(=O)OCC(=O)NCc3ccc(F)cc3)cc2C1 (centres undefined),-,-,119,-,-,-
CNC(=O)C1(C(F)(F)F)C/C(=C\CCO)CCCO1 (centres undefined),.,.,.,-,.,.
CC(C)c1ccc(/C=N/Nc2cc(N3CCOCC3)nc(N3CCOCC3)n2)cc1,-,-,-,-,-,-
COc1ccc(/C(C)=N/OC/C(O)=C(\C#N)c2nc3ccccc3[nH]2)cc1OC,-,16,-,-,-,-
CCn1nc(C)cc1-c1nnc(SCC(=O)Nc2ccccc2)n1CCCOC,.,.,-,-,-,-
O=C(CSc1ccc(Cl)cc1)N/N=C/c1ccc([N+](=O)[O-])o1,.,.,.,-,.,.
OCC1(CCCc2ccccc2)CCN(Cc2cnc(N3CCOCC3)s2)CC1,-,-,-,-,-,64
NS(=O)(=O)c1ccc(-c2ccc(/C=N/NC(=O)c3ccc([N+](=O)[O-])cc3)o2)cc1,.,.,-,-,-,50
CCN1CCc2c(sc(N)c2C#N)C1,66,-,-,-,-,-
COc1ccc(C(=O)C(CN2CCOCC2)c2ccccc2)cc1 (centres undefined),90,-,.,-,90,42
CCCCCOc1ccc(C(=O)NCC(=O)NCC(=O)OCC)cc1,-,36,-,-,-,-
CC(C)OCCCNC(=O)COc1ccc2oc3c(c2c1)CCCC3,.,.,.,-,.,.
COc1ccc(CNc2ccc3c(c2)ncn3-c2ccccc2OC)cc1,-,-,-,-,-,-
Cc1ccc(CCNC(=O)CSCc2ccc(F)cc2)cc1,.,.,.,-,.,.
Cc1cc(NC(=O)CCC(=O)N(CC(=O)NCC2CCCO2)c2ccc(F)c(Cl)c2)no1 (centres undefined),.,.,.,-,.,.
O=C(NCc1ccccc1)c1nccnc1CO,.,.,.,-,.,.
Cc1cc(OC(=O)c2cccc(F)c2)c([N+](=O)[O-])c(=O)[nH]1,.,.,.,-,.,.
O=C(c1ccc(F)cc1)C(CN1CCOCC1)c1ccccc1 (centres undefined),95,-,-,-,-,-
Cc1cccc2[nH]c3c(N4CCC5(CC4)OCCO5)ncnc3c12,-,38.7,56.6,-,-,-
O=C(NCCO)c1cccc(S(=O)(=O)N2CCCCC2)c1,-,-,-,-,-,94
Oc1ccc(/C=N/N=C(c2ccccc2)c2ccccc2)c(O)c1O,49,-,-,-,-,-
